Compounds with a hit are over-represented: about 2.5% of the library has one in this group of screens.
SENP1 FRET inh: human SENP1 catalytic domain inhibitors, primary screen, biochemical, FRET, uHTS; recombinant SENP1 catalytic domain, CyPet-SUMO1-YPet FRET cleavage; inhibition, % at 10 µM; 360,000 tested, 0.21% active; AID 624204, 2012;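 active = inhibition at least 30% at 10 µM, raw YFP signal under a set limit, fluorescence ratio 0.5 to 1.5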;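 also: 0% = enzyme with DMSO and 100% = no enzyme wells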
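Test system: human SENP1 catalytic domain; medium: Tris pH 8 buffer plus EDTA, NaCl, BME, BSA, NP40, catalase; incubation: 50 min reaction at room temperature; technique: FRET, CFP and YFP emission; controls: no-enzyme low control and enzyme-plus-DMSO high control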
SENP6 inh: SENP6 protease inhibitors, primary screen, biochemical, luminescence, uHTS; Sentrin-specific protease 6 (Homo sapiens), Q9GZR1; Recombinant SENP6 catalytic domain, aminoluciferin luminescence; inhibition, % at 10 µM; 330,000 tested, 1.8% active;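 active = inhibition above about 50% at the single tested dose, limit read from the data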;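 also: plate controls were DMSO wells with enzyme for no effect and DMSO wells lacking enzyme for full effect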
Target sequence (Q9GZR1 628-1112 limits assumed): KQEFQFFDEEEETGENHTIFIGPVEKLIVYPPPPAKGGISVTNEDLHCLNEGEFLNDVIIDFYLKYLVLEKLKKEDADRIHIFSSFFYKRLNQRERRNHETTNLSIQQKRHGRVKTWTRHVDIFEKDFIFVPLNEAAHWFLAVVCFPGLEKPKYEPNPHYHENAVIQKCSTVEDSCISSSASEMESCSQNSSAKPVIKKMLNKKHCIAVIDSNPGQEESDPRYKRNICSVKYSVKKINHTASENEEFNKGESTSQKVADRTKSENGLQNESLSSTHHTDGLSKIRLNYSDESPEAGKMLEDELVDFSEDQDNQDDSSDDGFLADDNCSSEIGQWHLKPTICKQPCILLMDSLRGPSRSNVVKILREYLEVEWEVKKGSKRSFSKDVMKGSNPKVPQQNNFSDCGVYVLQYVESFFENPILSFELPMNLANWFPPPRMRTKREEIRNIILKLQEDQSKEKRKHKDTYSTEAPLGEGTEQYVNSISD
SENP8 block-1: human SENP8 protease inhibitors, primary screen, biochemical, fluorescence, Nedd8 protein substrate, uHTS | Sentrin-specific protease 8 (Homo sapiens), Q96LD8 | inhibition, % at 20 µM | 360,000 tested, 0.64% active | recombinant SENP8 | AID 602440, 2012; in the data active = inhibition mostly above about 40%, no sharp cut-off; inactive = mostly below about 27%
Target sequence (Q96LD8 whole entry, looked up): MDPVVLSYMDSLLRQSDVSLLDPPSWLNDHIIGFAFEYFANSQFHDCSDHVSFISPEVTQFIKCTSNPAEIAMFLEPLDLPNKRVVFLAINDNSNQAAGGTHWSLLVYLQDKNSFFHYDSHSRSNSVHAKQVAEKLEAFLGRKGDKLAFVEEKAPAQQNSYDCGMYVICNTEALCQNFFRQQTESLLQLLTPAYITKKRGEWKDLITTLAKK
SENP7 inh: SENP7 protease inhibitors, primary screen, biochemical, luminescence, uHTS. Sentrin-specific protease 7 (Homo sapiens), Q9BQF6. recombinant SENP7, Z-RLRGG-aminoluciferin luminescence, 40 min. inhibition, % at 5 µM. 330,000 tested, 1.5% active;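 active = inhibition above about 50% at the single test dose, limit read from the data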;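 also: plate controls were DMSO with enzyme for no effect and no enzyme buffer wells for full effect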
SENP8 block-2: SENP8 protease inhibitors, primary screen, biochemical, luminescence; purified SENP8, Z-RLRGG-aminoluciferin cleavage; 330,000 tested, 1.2% active; Sentrin-specific protease 8 (Homo sapiens), Q96LD8; inhibition, % at 10 µM; in the data active = inhibition above about 50%
The depositor's hits bear a star; i = inactive; . = no result given.

SMILES | SENP1 FRET inh | SENP6 inh | SENP8 block-1 | SENP7 inh | SENP8 block-2
O=C(Nc1ccccc1)c1sc(Cl)nc1-c1ccccc1 | -0.9 | 4.1 | 3.8 | 5.1 | 2.4
CC1=NN(C(N)=S)C(=O)C1N=Nc1ccccc1C(=O)O (centres undefined) | 0.6 | 8.3 | 9.6 | 2.6 | -7.5
Cc1[nH]c2ccccc2c1N=Nc1ccc(F)cc1 | 4.1 | 15.3 | 46.9* | -6.1 | -8.1
CC(=O)OCCNc1cc(N2CCN(C)CC2)c2noc3c2c1C(=O)c1ccccc1-3 | 11.6 | . | 46.9* | . | .
Cc1[nH]n(-c2ccccc2)c(=O)c1C(c1ccc(O)c([N+](=O)[O-])c1)c1c(C)[nH]n(-c2ccccc2)c1=O | 1.8 | 50.6* | 79.6* | 40.4 | 15.1
Cc1onc(-c2ccccc2)c1C(=O)Nc1ccc(Cl)c(S(=O)(=O)N2CCOCC2)c1 | -2.1 | -8.2 | 10.5 | 0.3 | 6.5
O=c1c(N=Nc2ccccc2)c[nH]n1-c1ccccc1 | 3.2 | . | 54.0* | . | .
CCOC(=O)c1c2c(n(-c3ccc(OC)cc3)c1C)C(=O)C(=O)c1ccccc1-2 | 3.1 | . | 110.3* | . | .
CCN1C(=O)C(=Cc2cccc(OC)c2Oc2ccc([N+](=O)[O-])cc2[N+](=O)[O-])SC1=S | 0.2 | 81.4* | 33.4 | 54.5* | 94.6*
Cc1cc(O)c(/C=N/Nc2ccc(Cl)cc2)c(=O)o1 | -9.6 | 85.1* | -100.8 | 55.5* | 80.4*
COc1cccc(/C=N/N=C(\N)c2nonc2N)c1O | 2.2 | 21.3 | 17.8 | 78.3* | 14.8
C/C(=N\OC(=O)c1ccc(C)cc1)c1c(C)nc2cc(C)ccn12 | 6.9 | -36.8 | -69.2 | -10.3 | -13.4
O=[N+]([O-])c1ccc2[nH]c(O)c(N=NC(=S)Nc3cccnc3)c2c1 | 2.3 | -20.4 | 41.6* | -6.8 | -4.0
CC1CC(C)(C)Nc2ccc(N=O)cc21 (centres undefined) | -4.5 | . | 45.0* | . | .
CCC(=O)N(C)CCc1cc2c(c(OC)c1/C=N/NC(=O)c1ccc(Br)cc1)OCO2 | -0.1 | -2.2 | -47.2 | 10.7 | 0.0
CCOc1ccc(/C=C2/SC(=S)N(n3c(C)ccc3C)C2=O)cc1 | 0.5 | 2.1 | 40.7* | -6.6 | -3.5
O=C(O)c1cc(O)ccc1N=Nc1ccccc1 | 0.8 | 6.2 | 1.9 | -4.0 | 4.6
Cc1cccc(C(=O)N/N=C/c2ccc3c(c2)OCO3)n1 | 2.2 | -10.2 | -32.2 | 3.0 | 3.7
CCOC(=O)C1(CCCc2ccccc2)CCN(C(=O)CCOC)CC1 | 1.4 | 86.7* | 5.9 | -5.5 | -9.0
CCN(CC)C(=O)C1=C(C)N(CCCOC)C(=O)C(CC(=O)NCc2ccco2)C1 (centres undefined) | 0.6 | . | 7.3 | . | .
Cc1cc(NS(=O)(=O)c2ccc(Nc3nc(-c4sc(NC(=O)c5ccccc5)nc4C)cs3)cc2)no1 | . | 72.0* | . | 65.1* | 42.9
COc1ccc(-c2csc(NC(=O)C3CCN(C(=O)c4ccc(F)cc4)CC3)n2)cc1OC | 0.9 | 3.4 | -7.7 | 4.4 | -4.4
C=CCN1C(=O)/C(=C\C=C2\N(C)c3ccccc3C2(C)C)SC1=S | 79.8 | 11.7 | 55.5* | 7.6 | -4.2
C[C@]12CCC(=O)C=C1C=C[C@@H]1[C@@H]2CC[C@@]2(C)[C@H]1CC[C@@]21CCC(=O)O1 | -0.2 | 9.1 | 18.1 | -3.5 | -0.4
CC(C)(C)n1nnnc1C(c1ccccc1)N1CCN(c2ncccc2C(F)(F)F)CC1 (centres undefined) | 1.9 | . | 2.1 | . | .
SMILES | SENP1 FRET inh | SENP6 inh | SENP8 block-1 | SENP7 inh | SENP8 block-2
CCN(CC)c1ccc(/C=c2\sc3nnc(-c4ccccc4Cl)n3c2=O)cc1 | -18.4 | 2.0 | 61.3* | 3.5 | 6.7
CC1CCCC(C)N1/N=C/c1ccc(O)c(O)c1 (centres undefined) | -3.8 | 1.4 | 51.1* | 7.5 | 12.1
FC(F)(F)c1ccc2c(c1)C1C=CCC1C(c1ccncc1)N2 (centres undefined) | -21.8 | . | 43.7* | . | .
Cc1nc2sc(-c3ccccc3)cc2c(=O)n1N | 0.5 | 94.6* | -57.6 | 98.7* | 96.1*
Oc1ccc(N2Cc3ccccc3C2)cc1 | -3.3 | -2.1 | 9.1 | 0.5 | -8.2
COc1ccc2c(c1)O/C(=C\c1sccc1C)C2=O | -132.5 | 79.5* | -86.0 | 70.9* | 49.9
COc1cc(/C=C/C(=O)OCC(=O)Nc2cc(C)c(C)cc2[N+](=O)[O-])ccc1O | 3.5 | 12.1 | 8.4 | 1.2 | 1.9
O=C(Nc1ccc2c(c1)Cc1ccccc1-2)c1cc2ccccc2o1 | -1.2 | -4.6 | -306.7 | 6.3 | 3.5
COc1cccc(/C=C2\SC(=S)N(CCCC(=O)N3CCCC3)C2=O)c1 | 0.6 | 78.1* | 11.5 | 64.8* | 48.2
O=C1O/C(=C/c2ccccc2)c2ccccc21 | 1.4 | 58.9* | -29.3 | 27.2 | 21.6
CC(=O)Nc1ccc(NC2=C(Cl)C(=O)c3ccccc3C2=O)cc1 | . | 12.1 | . | 10.0 | 24.1
COc1[nH]c(/N=C/c2ccccc2)c(C#N)c1C#N | 69.6* | -17.1 | -34.5 | -9.4 | -1.3
COc1ccc(NC(=O)CN2C(=O)COc3ccc(S(=O)(=O)N4CCCCC4)cc32)c(OC)c1 | 1.8 | -4.4 | 19.2 | 9.8 | -7.1
O=C(NCCC(=O)N(CCc1ccccc1)Cc1ccccc1)c1ccc([N+](=O)[O-])cc1 | 0.6 | -4.4 | 10.8 | 0.0 | -3.0
COc1cc(C2Nc3cccc4cccc(c34)N2)cc(OC)c1O | -7.0 | 18.7 | 58.0* | 97.6* | 8.5
CCN1CCN(c2cc(N3CCN(C(=O)c4ccco4)CC3)c3c4c(onc24)-c2ccccc2C3=O)CC1 | 11.2 | 10.5 | 67.6* | 3.5 | 3.3
C=CCN1C(=O)/C(=C/c2ccc(OC(C)=O)c(OCC)c2[N+](=O)[O-])SC1=S | 25.7 | . | 65.3* | . | .
N=C1CCC(=N)c2c1c(O)c1ccccc1c2O | -17.4 | 63.3* | 88.7* | 23.9 | 39.2
Cc1ccc(C2(C)NC(=O)N(CC(=O)NC(=O)NC(C)C)C2=O)cc1 (centres undefined) | 1.1 | -11.6 | 17.7 | 2.8 | 9.6
N#C/C(=N\Nc1cccc(C(F)(F)F)c1)C(=O)c1ccsc1 | 2.0 | 88.3* | 35.7 | -1.0 | 64.1*
COc1cccc(-c2ccc(CN3C(C(C)C)C(=O)N(Cc4cn(CCC5OCCO5)nn4)CCS3(=O)=O)cc2)c1OC (centres undefined) | 4.3 | . | 22.4 | . | .
COc1cccc(C=C(C(C)=O)C(=O)c2ccccc2)c1 | 0.4 | . | 17.4 | . | .
CCOc1ccc(/C=C2\SC(=S)N(NS(=O)(=O)c3ccc(C)cc3)C2=O)cc1OC | -4.0 | -9.6 | 42.7* | -7.9 | -3.8
COc1cccc2c1C(=O)c1c(O)c3c(c(O)c1C2=O)CC(O)(C(C)=O)CC3OC1CC(N(C)C)C(O)C(C)O1 (centres undefined) | 100.7 | . | 48.9* | . | .
CC(Nc1cccc2ccccc12)C(=O)N/N=C/c1ccc([N+](=O)[O-])cc1 (centres undefined) | 2.9 | 81.3* | -40.3 | 46.4 | 3.9
CC(=NOC(=O)C1CCCCC1)c1nccs1 | 8.0 | . | 9.0 | . | .
